In ChEMBL document CHEMBL4014343 (J Med Chem, 2017):
Activity calls are given as the source filed them.

What was measured:
OVCAR-4 = experiment: Growth inhibition of human OVCAR4 cells incubated for 48 hrs by sulforhodamine B assay; type: functional, cell-based
PC-3 = experiment: Growth inhibition of human PC3 cells incubated for 48 hrs by sulforhodamine B assay; type: functional, cell-based
RPMI-8226 = experiment: Growth inhibition of human RPMI8226 cells incubated for 48 hrs by sulforhodamine B assay; type: functional, cell-based
[1] = molecular target: CDK2/Cyclin A2 (Homo sapiens) (UniProt P24941+P20248); experiment: Inhibition of recombinant human N-terminal GST-tagged CDK2 (M1 to L298 residues)/Cyclin A2 (M1 to L432 residues) expressed in baculovirus infected sf9 cells at 1 uM using Histone H1 as substrate by filter binding assay
Summary of the method: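 Single-point profiling at 1 μM in a 22-kinase panel, performed externally by ProQinase; activity read as residual percent of control.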

A549 = experiment: Growth inhibition of human A549/ATCC cells incubated for 48 hrs by sulforhodamine B assay; type: functional, cell-based
MCF7 = experiment: Induction of apoptosis in human MCF7 cells assessed as PARP cleavage after 6 hrs by immunoblot analysis; type: functional, cell-based
Summary of the method: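 MCF7 in DMEM/10% FBS for 24 h, then treated 6 h; 0.1% DMSO as non-treated, Src inhibitor (10 μM) as positive control. Lysates (40 μg protein) on 10% SDS-PAGE, immunoblotted for PARP cleavage with ECL detection; β-actin loading control.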

SR = experiment: Growth inhibition of human SR cells incubated for 48 hrs by sulforhodamine B assay; type: functional, cell-based
Summary of the method: (§1)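 NCI-60 panel growth inhibition, run by the U.S. National Cancer Institute; GI50 values are means of two test series.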

IGROV-1 = experiment: Growth inhibition of human IGROV1 cells incubated for 48 hrs by sulforhodamine B assay; type: functional, cell-based
U-251 = experiment: Growth inhibition of human U251 cells incubated for 48 hrs by sulforhodamine B assay; type: functional, cell-based; summary of the method: as §1
UACC-257 = experiment: Growth inhibition of human UACC257 cells incubated for 48 hrs by sulforhodamine B assay; type: functional, cell-based; summary of the method: as §1
UO-31 = experiment: Growth inhibition of human UO31 cells incubated for 48 hrs by sulforhodamine B assay; type: functional, cell-based; summary of the method: as §1

CN1CCN(CCO/N=C2/C(=C3/C(=O)Nc4ccccc43)Nc3ccccc32)CC1
active: growth inhibition (GI) (OVCAR-4) | growth inhibition (GI) (PC-3) | growth inhibition (GI) (RPMI-8226) | growth inhibition (GI) (A549) | Activity (MCF7) | growth inhibition (GI) (SR) | growth inhibition (GI) (IGROV-1) | growth inhibition (GI) (U-251) | growth inhibition (GI) (UACC-257) | growth inhibition (GI) (UO-31)
inactive: inhibition [1]
